These results are taken from ChEMBL document CHEMBL1800034, “A synthetic 7,8-dihydroxyflavone derivative promotes neurogenesis and exhibits potent antidepressant effect” (J Med Chem, 2010).

In data set [1] the test system is Mus musculus. In words: Antidepressant activity in C57BL/6J mouse assessed as decrease in immobility at 5 mg/kg, po administered for 21 days measured last 4 mins of total 6 mins observation time by forced swim test. It is filed as functional, organism-based. Also on record: dose 5 mg/kg. The essentials:
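Male C57BL/6J mice, 2–3 months old, were gavaged with saline or compound at 5 mg/kg for 21 days. Mice were acclimated to the test room for 2 days. There was no pre-swim. Each mouse swam for 6 min in a 16 cm cylinder of water 14 cm deep at 24 °C. Immobility was scored blind over the last 4 min; mean ± SEM, ANOVA.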

Data set [2] relates to Mus musculus. In words: Toxicity in C57BL/6J mouse assessed as pathological changes in intestine at 5 mg/kg, po for 3 weeks. The format is organism-based. Also noted: dose 5 mg/kg, route oral. The conditions noted are these: in vivo, 504 h. The essentials: (§1)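 Mice were dosed orally at 5 mg/kg for 3 weeks, with saline-treated controls. Major organs were examined for pathological changes, and a complete blood count was done.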

The target in data set [3] is BDNF/NT-3 growth factors receptor (Rattus norvegicus) (UniProt Q63604). In words: Agonist activity at TrkB in E17 rat primary rat cortical neurons assessed as AKT phosphorylation at Ser 473 at 10 to 50 nM after 15 mins by titration assay. It is filed as functional. The essentials:
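Primary cortical neurons were incubated with graded concentrations, starting at 10 nM, for 15 min. Phospho-Akt Ser473 was measured by sandwich ELISA on 20 µg of lysate. Data come from 2 replicated experiment sets, given as mean ± SEM. Comparisons used one-way ANOVA against control and Student's t-test between compounds.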

For data set [4] the target is unchanged. In words: Agonist activity at TrkB in E16 rat embryonic cortical neurons assessed as inhibition of glutamate-induced caspase 3 activation at 50 to 500 nM after 30 mins followed by 16 hrs of 50 uM glutamate-challenge by ELISA. It is filed as functional. The essentials:
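Cortical neurons from E16 rat embryos were pretreated with the indicated compound concentrations for 30 min. They were then challenged with 50 µM glutamate for 16 h. Active caspase-3 in the lysates was measured by ELISA.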
(In general: ELISA stands for enzyme-linked immunosorbent assay.)

Data set [5] concerns Mus musculus. In words: Toxicity in C57BL/6J mouse assessed as pathological changes in hippocampus at 5 mg/kg, po for 3 weeks. Conditions: in vivo, 504 h. It is filed as organism-based. Also on record: dose 5 mg/kg, route oral. The essentials:
as §1

In data set [6] the test system is HEK293. In words: Cytotoxicity against human HEK293 cells assessed as cell death at 50 to 50000 nM after 24 hrs by LDH assay. The format is cell-based. Conditions: hek293, 24 h, 50 µM.
Data set [7] has as its system HEK293. As to the kind of experiment: Cytotoxicity against human HEK293 cells assessed as inhibition of cell proliferation at up to 50 uM by MTT assay. It is filed as cell-based. A general note: Formazan colour is commonly taken as a measure of viable cells.
Data set [8] relates to Mus musculus. In words: Toxicity in C57BL/6J mouse assessed as pathological changes in spleen at 5 mg/kg, po for 3 weeks. The format is organism-based. The conditions noted are these: in vivo, 504 h. Also on record: dose 5 mg/kg, route oral. The essentials:
as §1

The nature of data set [9]: Cytotoxicity at E17 rat primary cortical neurons assessed as cell death at 5 uM by LDH assay. It is filed as cell-based. The conditions noted are these: cerebral cortex neuron.
Data set [10] has as its system Mus musculus. As to the kind of experiment: Toxicity in C57BL/6J mouse assessed as pathological changes in testis at 5 mg/kg, po for 3 weeks. It is filed as organism-based. Also noted: dose 5 mg/kg, route oral. Conditions: in vivo, 504 h. The essentials:
as §1

Active and inactive are the calls of the source. The rule behind the calls is not given here.

Chain of BDNF/NT-3 growth factors receptor (Rattus norvegicus) (Q63604 whole entry): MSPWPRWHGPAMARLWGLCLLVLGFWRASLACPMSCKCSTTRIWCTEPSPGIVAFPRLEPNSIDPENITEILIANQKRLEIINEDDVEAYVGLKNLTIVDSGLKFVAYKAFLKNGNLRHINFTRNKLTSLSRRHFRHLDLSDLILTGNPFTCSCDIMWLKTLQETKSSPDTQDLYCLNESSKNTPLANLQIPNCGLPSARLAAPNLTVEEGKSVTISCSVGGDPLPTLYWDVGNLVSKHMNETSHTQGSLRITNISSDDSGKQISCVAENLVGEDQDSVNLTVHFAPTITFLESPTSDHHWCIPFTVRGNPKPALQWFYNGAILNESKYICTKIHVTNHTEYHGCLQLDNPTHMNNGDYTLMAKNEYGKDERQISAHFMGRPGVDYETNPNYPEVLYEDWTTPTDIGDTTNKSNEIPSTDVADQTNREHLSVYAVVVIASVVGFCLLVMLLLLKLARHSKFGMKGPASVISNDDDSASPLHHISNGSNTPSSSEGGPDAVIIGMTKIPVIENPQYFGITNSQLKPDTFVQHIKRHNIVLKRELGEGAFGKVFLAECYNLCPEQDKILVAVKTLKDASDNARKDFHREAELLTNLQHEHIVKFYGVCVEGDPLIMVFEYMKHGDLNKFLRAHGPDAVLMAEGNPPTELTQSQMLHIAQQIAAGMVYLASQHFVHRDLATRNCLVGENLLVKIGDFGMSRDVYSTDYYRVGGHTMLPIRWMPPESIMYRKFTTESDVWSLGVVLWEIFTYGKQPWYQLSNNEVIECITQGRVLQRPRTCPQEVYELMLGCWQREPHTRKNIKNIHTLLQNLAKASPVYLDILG

Take `CN(C)c1ccc(-c2cc(=O)c3ccc(O)c(O)c3o2)cc1`: the outcome (in the data set with Mus musculus [1]; in data set [3]; in [4]) was Active. The Activity entry (in the data set with Mus musculus [2]; in the data set on Mus musculus [5]; with HEK293 [6]; in the data set with HEK293 [7]; in the data set with Mus musculus [8]; in data set [9]) was “Non-toxic” each time. For the same compound, the Activity entry in the data set with Mus musculus [10] is “Non-toxic”.
